The test concerns the target T1, Adenosine deaminase (Bos taurus) (UniProt P56658).
T1 sequence (whole entry): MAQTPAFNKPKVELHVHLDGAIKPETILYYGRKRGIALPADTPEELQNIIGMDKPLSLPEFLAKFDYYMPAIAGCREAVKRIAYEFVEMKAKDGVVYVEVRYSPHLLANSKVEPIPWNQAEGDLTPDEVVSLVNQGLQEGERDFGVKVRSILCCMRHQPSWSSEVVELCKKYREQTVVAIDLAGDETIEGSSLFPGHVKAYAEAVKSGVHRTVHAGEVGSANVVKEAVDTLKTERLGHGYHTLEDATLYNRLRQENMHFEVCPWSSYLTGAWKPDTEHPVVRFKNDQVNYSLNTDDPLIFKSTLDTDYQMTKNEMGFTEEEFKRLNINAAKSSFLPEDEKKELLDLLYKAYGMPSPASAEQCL
Nature of the test: Relative Vmax value of the compound. The gist of the method:
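Deamination rates followed with calf mucosal ADA (EC 3.5.4.4) in buffer solutions; Km and Vmax relative to adenosine as substrate; inhibition (Ki) assessed with adenosine as substrate.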

Compound `Nc1ncnc2c1ncn2[C@@H]1O[C@H](CO)[C@@H](O)[C@H]1O` displayed a Relative Vmax of 1.

Values taken from ChEMBL document CHEMBL1134486, “Synthesis and biological evaluation of purine-containing butenolides” (J Med Chem, 2001).
